Test results published in ChEMBL document CHEMBL3232997, “Synthesis and biological evaluation of a series of benzoxazole/benzothiazole-containing 2,3-dihydrobenzo[b][1,4]dioxine derivatives as potential antidepressants” (Bioorg Med Chem Lett, 2014).
Active and inactive are the calls of the source. No cut-off for these calls is given here.

Columns and labels:
[1] = biological target: T1, 5-hydroxytryptamine receptor 1A (Rattus norvegicus, UniProt P19327); assay: Displacement of [3H]8-OH-DPAT from rat cerebral cortex 5-HT1A receptor after 30 mins by liquid scintillation counting; format: tissue-based
T1 sequence (P19327 whole entry): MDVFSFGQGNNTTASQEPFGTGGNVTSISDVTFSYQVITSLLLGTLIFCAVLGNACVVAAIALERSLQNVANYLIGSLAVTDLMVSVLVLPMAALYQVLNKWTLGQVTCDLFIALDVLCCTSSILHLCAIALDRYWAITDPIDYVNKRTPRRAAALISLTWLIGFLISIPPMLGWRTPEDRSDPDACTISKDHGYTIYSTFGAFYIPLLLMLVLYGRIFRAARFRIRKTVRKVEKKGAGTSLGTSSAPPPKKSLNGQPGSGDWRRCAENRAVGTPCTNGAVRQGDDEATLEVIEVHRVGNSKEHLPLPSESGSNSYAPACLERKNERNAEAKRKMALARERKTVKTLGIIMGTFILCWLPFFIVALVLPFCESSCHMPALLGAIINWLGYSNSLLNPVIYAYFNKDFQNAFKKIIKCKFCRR
Outline: (§1)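 Competition binding on rat cerebral cortex homogenates. 5-HT1A was labelled with [3H]-8-hydroxy-2-(di-n-propylamino)tetralin and 5-HT2A with [3H]ketanserine. The method followed a previously reported procedure. Ki values are reported as mean ± SEM.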

[2] = biological target: 5-hydroxytryptamine receptor 2A (Rattus norvegicus, UniProt P14842); assay: Displacement of [3H]-ketanserin from rat cerebral cortex 5-HT2A receptor after 30 mins by liquid scintillation counting; format: tissue-based; outline: as §1
Sequence of 5-hydroxytryptamine receptor 2A (P14842 whole entry): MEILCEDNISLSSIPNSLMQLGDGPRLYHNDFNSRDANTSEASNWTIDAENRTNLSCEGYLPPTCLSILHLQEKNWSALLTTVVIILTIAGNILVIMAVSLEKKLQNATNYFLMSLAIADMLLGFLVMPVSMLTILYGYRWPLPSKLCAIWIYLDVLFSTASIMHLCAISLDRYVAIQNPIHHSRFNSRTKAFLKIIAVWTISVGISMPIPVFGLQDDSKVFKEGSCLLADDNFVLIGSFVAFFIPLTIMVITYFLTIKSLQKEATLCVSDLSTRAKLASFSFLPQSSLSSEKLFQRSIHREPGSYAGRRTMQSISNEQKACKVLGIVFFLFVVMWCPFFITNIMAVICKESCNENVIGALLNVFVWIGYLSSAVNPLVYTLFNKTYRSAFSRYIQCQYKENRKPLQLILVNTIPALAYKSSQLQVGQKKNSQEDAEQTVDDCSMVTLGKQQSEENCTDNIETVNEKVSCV

Mus musculus [3] = assay: Antidepressant activity in Kunming mouse assessed as decrease in immobility time at 40 mg/kg, po by tail suspension test; format: functional, organism-based; set-up: dose 40 mg/kg
Mus musculus [4] = assay: Antidepressant activity in Kunming mouse assessed as decrease in immobility time at 40 mg/kg, po by forced swimming test; format: functional, organism-based; set-up: dose 40 mg/kg
Mus musculus [5] = assay: Toxicity in Kunming mouse assessed as locomotor activity at 10 mg/kg, po measured for 10 mins (reference value: 1165 +/- 263 cm); format: organism-based; set-up: dose 10 mg/kg, route oral; details: in vivo
Outline: (§2)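 Mice were given test compound orally, with a vehicle-treated group as control. Locomotor activity was recorded for 10 min and reported as distance travelled (cm). Values are mean ± SEM, n = 10 per group. The test was used to rule out false positives in the swim and tail-suspension tests.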

Mus musculus [6] = assay: Toxicity in Kunming mouse assessed as locomotor activity at 100 mg/kg, po measured for 10 mins (reference value: 1165 +/- 263 cm); format: organism-based; set-up: dose 100 mg/kg, route oral; details: in vivo; outline: as §2
Mus musculus [7] = assay: Toxicity in Kunming mouse assessed as locomotor activity at 40 mg/kg, po measured for 10 mins (reference value: 1165 +/- 263 cm); format: organism-based; set-up: dose 40 mg/kg, route oral; details: in vivo; outline: as §2
Mus musculus [8] = assay: Antidepressant activity in po dosed Kunming mouse assessed as decrease in immobility time by forced swimming test; format: functional

Ki [1] [µM] | Ki [2] [µM] | SMILES | antidepressant activity (active/inactive) (Mus musculus [3]) | Decrease in immobility time (Mus musculus [4]) | Activity (Mus musculus [5]) [cm] | Activity (Mus musculus [6]) [cm] | Activity (Mus musculus [7]) [cm] | ED50 (Mus musculus [8]) [mg/kg]
0.106 | 0.00074 | c1ccc(C2Oc3ccccc3OC2COCCCCCN2CCC(c3nc4ccccc4o3)CC2)cc1 (stereo not given) |  |  |  |  |  | 
0.076 | 0.087 | O=C(NCCN1CCC(c2nc3ccccc3o2)CC1)C1COc2ccccc2O1 (stereo not given) |  |  |  |  |  | 
0.152 | 0.0082 | CC1Oc2ccccc2OC1COCCCN1CCC(c2nc3ccccc3o2)CC1 (stereo not given) |  |  |  |  |  | 
0.094 | 0.113 | O=C(NCCN1CCC(c2nc3ccccc3s2)CC1)C1COc2ccccc2O1 (stereo not given) |  |  |  |  |  | 
0.085 | 0.09 | O=C(NCCCN1CCC(c2nc3ccccc3s2)CC1)C1COc2ccccc2O1 (stereo not given) | Active | Active |  |  |  | 
 |  | CN(C)CCCN1c2ccccc2CCc2ccccc21 [IMIPRAMINE] |  |  | 1248 |  |  | 
0.103 | 0.131 | CC1Oc2ccccc2OC1COCCCN1CCC(c2nc3ccccc3s2)CC1 (stereo not given) |  |  |  |  |  | 
0.092 | 0.028 | c1ccc2c(c1)OCC(COCCCN1CCC(c3nc4ccccc4s3)CC1)O2 (stereo not given) |  |  |  |  |  | 
0.017 | 0.00071 | c1ccc(C2Oc3ccccc3OC2COCCCCN2CCC(c3nc4ccccc4o3)CC2)cc1 (stereo not given) | Active | Active | 1180 | 1150 | 1114 | 39
0.084 | 0.088 | O=C(NCCCN1CCC(c2nc3ccccc3o2)CC1)C1COc2ccccc2O1 (stereo not given) | Active | Active |  |  |  | 
0.051 | 0.0041 | c1ccc(C2Oc3ccccc3OC2COCCCN2CCC(c3nc4ccccc4o3)CC2)cc1 (stereo not given) | Active | Active |  |  |  | 
0.131 | 0.148 | c1ccc(C2Oc3ccccc3OC2COCCCCCN2CCC(c3nc4ccccc4s3)CC2)cc1 (stereo not given) |  |  |  |  |  | 
0.031 | 0.024 | c1ccc(C2Oc3ccccc3OC2COCCCCN2CCC(c3nc4ccccc4s3)CC2)cc1 (stereo not given) | Active | Active |  |  |  | 
0.12 | 0.03 | c1ccc2c(c1)OCC(COCCCN1CCC(c3nc4ccccc4o3)CC1)O2 (stereo not given) |  |  |  |  |  | 
0.134 | 0.019 | c1ccc(C2Oc3ccccc3OC2COCCCN2CCC(c3nc4ccccc4s3)CC2)cc1 (stereo not given) | Active | Active |  |  |  | 
